The source of these data is ChEMBL document CHEMBL1129351, “Hypoxia-selective antitumor agents. 14. Synthesis and hypoxic cell cytotoxicity of regioisomers of the hypoxia-selective cytotoxin 5-[N,N-bis(2-chloroethyl)amino]-2,4-dinitrobenzamide” (J Med Chem, 1996).

A short description of assay [1]: Potency in clonogenic assay defined by Hypersensitivity factor calculated for AA8 cells versus EMT6 cells [IC50(AA8)/IC50 (EMT6)]. Format: functional. The gist of the method: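 Aerobic growth-inhibition microassay run in parallel on AA8 (200/well), UV4 (300/well) and murine mammary EMT6 (75/well) cells. After 24 h growth, cells were given 18 h drug exposure in RMEM/5% FBS, washed, grown a further 78 h, and stained with methylene blue. The hypersensitivity factor is IC₅₀(AA8)/IC₅₀(named line), reported as intraexperiment means ± SEM.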

Assay [2] is described as follows: Potency in clonogenic assay, defined by hypersensitivity factor calculated for UV4 cells versus AA8 cells [IC50(AA8)/IC50(UV4)]. Format: functional, Cricetulus griseus.
The subject of assay [3] is CHO-AA8. Description: Inhibition of growth under aerobic conditions in AA8 cells. Format: functional, cell-based. Conditions: Cricetulus griseus. Put shortly: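 Growth-inhibition microassay: AA8 cells, 200 per well, were grown 24 h, then exposed aerobically to drug in RMEM with 5% fetal bovine serum for 18 h and washed three times. After a further 78 h they were stained with methylene blue. IC₅₀ = concentration giving 50% growth inhibition relative to controls; means ± SEM, values without SEM from a single determination.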

Assay [4] is described as follows: The ratio of C10 values in air and N2 using UV4 cell line. Format: functional. The gist of the method: (§1)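 Stirred early-plateau suspensions (10⁶/mL) of AA8 or UV4 cells were exposed to drug for 1 h under continuous gassing with 5% CO₂ in air or in N₂, after 1 h pre-equilibration, and then plated for clonogenic survival. C₁₀ (10% survival) was found for each gas phase and the ratio C₁₀(air)/C₁₀(N₂) reported.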

The subject of a further assay is UV4. Description: Compound was tested for the concentration required to reduce cell survival under hypoxic conditions, using the cell line UV4 in the clonogenic assay. Format: functional, Cricetulus griseus. Put shortly: (§2)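 Clonogenic assay on early-plateau Chinese hamster cells, grown in spinner flasks (AA8 to 10⁶/mL, UV4 to 6 × 10⁵/mL) and resuspended in fresh medium. Stirred 10 mL suspensions at 10⁶/mL were exposed to drug for 1 h under continuous 5% CO₂ in N₂; cells and drug solutions were pre-equilibrated under gas for 1 h. C₁₀ = concentration (µM) giving 10% survival relative to controls.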

Assay [5] relates to CHO-AA8. The assay is described as follows: Compound was tested for the concentration required to reduce cell survival under hypoxic conditions, using the cell line AA8 in the clonogenic assay. Format: functional, Cricetulus griseus. Put shortly: as §2
Assay [6] is described as follows: The ratio of C10 values in air and N2 using AA8 cell line. Format: functional, CHO-AA8. Put shortly: as §1
The test system of assay [7] is CHO-AA8. Description: Inhibitory activity against AA8 cell growth in aerobic condition after 4 hr of exposure. Format: functional, cell-based. To be noted: Cricetulus griseus, CHO-AA8, 4 h.

As a reminder, the IC50 is the midpoint of a concentration-inhibition curve.

With `NC(=O)c1cc([N+](=O)[O-])c(N(CCCl)CCCl)c([N+](=O)[O-])c1`, the Hypersensitivity factor in assay [1] was 1.3; in assay [2], 1.5. This compound registered an IC50 with CHO-AA8 [3] of 97 µM.

With `O=C(NCC(O)CO)c1cc([N+](=O)[O-])c([N+](=O)[O-])cc1N(CCCl)CCCl` (stereo unspecified), the Hypersensitivity factor in assay [1] is given as 1.9; in assay [2] it was 1.5. Also, half-maximal inhibition with CHO-AA8 [3] (IC50) was put at 73 µM.

In the case of `CN(C)CCNC(=O)c1cc([N+](=O)[O-])c(N(CCCl)CCCl)cc1[N+](=O)[O-]`, the Hypersensitivity factor in assay [1] is reported as 5.8; in assay [2], 13. Also, 12 µM corresponded to half-maximal inhibition with CHO-AA8 [3] (IC50). For the same compound, the Ratio in assay [4] came to 7.5; in assay [6], 3.2. Also, the C10 in the assay with UV4 was 12 µM; in the assay on CHO-AA8 [5] it was 120 µM.

On to `NC(=O)c1cc([N+](=O)[O-])cc([N+](=O)[O-])c1N(CCCl)CCCl`, for which the Hypersensitivity factor in assay [1] is recorded as 0.7; in assay [2], 4.3. For the same compound, the IC50 with CHO-AA8 [3] came to 73 µM.

In the case of `O=C(NCC(O)CO)c1cc([N+](=O)[O-])cc([N+](=O)[O-])c1N(CCCl)CCCl` (stereo unspecified), the Hypersensitivity factor was 1.8 in assay [1] and 4.9 in assay [2]. In the assay with CHO-AA8 [3], this compound registered an IC50 of 500 µM.

As to `NC(=O)c1ccc(N(CCCl)CCCl)c([N+](=O)[O-])c1[N+](=O)[O-]`, the Hypersensitivity factor in assay [1] is given as 3.1; in assay [2], 1. The compound also returned an IC50 in the assay on CHO-AA8 [3] of 20 µM.

Consider `CN(C)CCNC(=O)c1cc(N(CCCl)CCCl)c([N+](=O)[O-])cc1[N+](=O)[O-]`, for which the Hypersensitivity factor in assay [1] is 6.7; in assay [2], 3.1. Also, the Ratio was 44 in assay [4] and 3.1 in assay [6]. The C10 in the assay with UV4 was 400 µM; in the assay on CHO-AA8 [5] it was 1300 µM.

As to `O=C(NCC(O)CO)c1c([N+](=O)[O-])ccc(N(CCCl)CCCl)c1[N+](=O)[O-]` (stereo unspecified), the Hypersensitivity factor in assay [1] is 1.7; in assay [2], 2.7. The compound also showed an IC50 with CHO-AA8 [3] of 652 µM.

On to `CN(C)CCNC(=O)c1cc([N+](=O)[O-])c(N(CCCl)CCCl)c([N+](=O)[O-])c1`, for which the Hypersensitivity factor in assay [1] is 2.1; in assay [2] it was 1.8. In addition, the IC50 in the assay with CHO-AA8 [3] came out at 62 µM. In addition, the results for the Ratio in assay [4] and in assay [6] were 1.04 and 0.96, respectively. In addition, the C10 was 250 µM with UV4 and 270 µM in the assay on CHO-AA8 [5].

For the compound `O=C(NCC(O)CO)c1cc([N+](=O)[O-])c(N(CCCl)CCCl)cc1[N+](=O)[O-]` (stereo unspecified), the Hypersensitivity factor in assay [1] is reported as 3.5; in assay [2], 12. The compound also registered an IC50 in the assay with CHO-AA8 [3] of 81 µM.

Take `CN(C)CCNC(=O)c1cc([N+](=O)[O-])c([N+](=O)[O-])cc1N(CCCl)CCCl`: the results for the Hypersensitivity factor in assay [1] and in assay [2] were 3 and 1.4, respectively. The midpoint of inhibition in the assay on CHO-AA8 [3], the IC50, lay at 4 µM. Besides, the Ratio is on record as 1.8 in assay [4] and 0.098 in assay [6]. The results for the C10 in the assay with UV4 and with CHO-AA8 [5] were 18 µM and 44 µM, respectively.

As to `O=C(NCC(O)CO)c1cc([N+](=O)[O-])c(N(CCCl)CCCl)c([N+](=O)[O-])c1` (stereo unspecified), the Hypersensitivity factor is on record as 2.3 in assay [1] and 0.9 in assay [2]. This compound also yielded an IC50 with CHO-AA8 [3] of 320 µM.

For `NC(=O)c1cc([N+](=O)[O-])c([N+](=O)[O-])cc1N(CCCl)CCCl`, the figures for the Hypersensitivity factor in assay [1] and in assay [2] were 0.43 and 0.88, respectively. In the assay on CHO-AA8 [3], this compound had a 50% inhibitory concentration (IC50) of 1.6 µM.

With `O=C(NCC(O)CO)c1ccc(N(CCCl)CCCl)c([N+](=O)[O-])c1[N+](=O)[O-]` (stereo unspecified), the Hypersensitivity factor in assay [1] is reported as 3; in assay [2], 2.3. The compound also registered a half-maximal inhibitory concentration (IC50) in the assay on CHO-AA8 [3] of 108 µM.

Regarding `CN(C)CCNC(=O)c1ccc(N(CCCl)CCCl)c([N+](=O)[O-])c1[N+](=O)[O-]`, the Hypersensitivity factor in assay [1] is recorded as 1.2; in assay [2], 1. Also, the half-maximal inhibitory concentration (IC50) in the assay on CHO-AA8 [3] was determined as 13 µM. In addition, the values for the Ratio in assay [4] and in assay [6] were 4 and 0.82, respectively. Moreover, the figures for the C10 in the assay with UV4 and in the assay on CHO-AA8 [5] were 160 µM and 140 µM, respectively.

With `NC(=O)c1c([N+](=O)[O-])ccc(N(CCCl)CCCl)c1[N+](=O)[O-]`, the Hypersensitivity factor in assay [2] is on record as above 2.6. The compound also displayed an IC50 in the assay with CHO-AA8 [3] above 244 µM.

For `O=C(NCC(O)CO)c1cc(N(CCCl)CCCl)c([N+](=O)[O-])cc1[N+](=O)[O-]` (stereo unspecified), the values for the Hypersensitivity factor in assay [1] and in assay [2] were 2.3 and 3.4, respectively. Moreover, the Ratio in assay [4] was 8.6. The same compound came in with a C10 in the assay on UV4 of 3600 µM.

As for `CN(C)CCNC(=O)c1cc([N+](=O)[O-])cc([N+](=O)[O-])c1N(CCCl)CCCl`, the Hypersensitivity factor in assay [1] is given as 2.5; in assay [2], 13. The IC50 in the assay on CHO-AA8 [3] was 150 µM. The Ratio in assay [4] is given as 68; in assay [6] it was above 2.35. Besides, the C10 in the assay with UV4 was 1100 µM.

In the case of `NC(=O)c1cc(N(CCCl)CCCl)c(NO)cc1[N+](=O)[O-]`, the IC50 with CHO-AA8 [7] turned out to be 180 µM.

With `CN(C)CCNC(=O)c1c([N+](=O)[O-])ccc(N(CCCl)CCCl)c1[N+](=O)[O-]`, the results for the Hypersensitivity factor in assay [1] and in assay [2] were 3 and 2.7, respectively. The same compound came in with an IC50 in the assay on CHO-AA8 [3] of 426 µM. In addition, the Ratio in assay [4] amounted to 116; in assay [6], 2.2. In addition, the C10 with UV4 and with CHO-AA8 [5] was 2200 µM in each case.

As to `NC(=O)c1cc(N(CCCl)CCCl)c([N+](=O)[O-])cc1[N+](=O)[O-]`, the Hypersensitivity factor in assay [1] is given as 1.1; in assay [2], 6.4. For the same compound, the Ratio in assay [4] amounted to 42. The compound further had a C10 in the assay on UV4 of 3400 µM.

In the case of `NC(=O)c1cc([N+](=O)[O-])c(N(CCCl)CCCl)cc1[N+](=O)[O-]`, the Hypersensitivity factor is recorded as 1.9 in assay [1] and 2.8 in assay [2]. The IC50 with CHO-AA8 [3] came out at 11 µM.
